Experiment [1] is described as follows: inhibitors of TNFa-induced NFkB p65 translocation, primary screen, imaging, HUVEC, MLSMR starter and 10KST1 sets (AID 438;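 active = inhibition above 20% together with a positive visual image hit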;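 note: compound added about 3h40 before a 20 min TNFalpha stimulation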;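 for inhibition: signal is the nuclear over cytoplasmic p65 intensity ratio per well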). The settings on record: HUVEC TNFa-induced p65 nuclear translocation; cell count: measured here: nuclei count (cytotoxicity indicator), at 2.08 µM; inhibition: at 2 µM, stronger effect = higher value, 0% TNFa-plus-vehicle, 100% no-TNFa wells.
Experiment [2] is described as follows: inhibitors of mutant huntingtin aggregation, primary screen, imaging, exon1htt(103Q)mCFP cells, high-content imaging (AID 483;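 active = visual image review flags a hit and inhibition of aggregation exceeds 20%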;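 note: compound exposure lasted 3 days before fixation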;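 for nuclei count: percent of the per-plate median nuclei count of sample wells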). The following applies: exon1htt(103Q)mCFP cell line, aggregate imaging, at 2 µM; inhibition of aggregation: stronger effect = higher value; nuclei count: measured here: cell count, toxicity.
The nature of experiment [3]: inhibitors of E-selectin induction by TNFa, primary screen, imaging, HUVEC, immunofluorescence, MLSMR starter and 10KST1 sets (AID 487;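 active = visually confirmed hit in the image check and inhibition above 20%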;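 for inhibition: signal is fraction of cell area covered by stained E-selectin grains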;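 for nuclei count: 100% = median nuclei count of all wells on the same plate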). The following applies: HUVEC TNFalpha-induced E-selectin immunofluorescence imaging, at 2 µM; inhibition: stronger effect = higher value; nuclei count: measured here: cell number, toxicity.
Experiment [4] deals with Voltage-gated potassium channel subunit beta-2 (Rattus norvegicus) (UniProt P62483). Nature of the experiment: KvBeta enzyme negative modulators, primary screen, biochemical, NADPH fluorescence (AID 622;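 active = fluorescence slope higher than the sample average by over 3 SD, cut at about -0.22 in these data, passing the limit was not always enough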;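 note: slope of raw intensity against log time taken from 70 to 1610 s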). The settings on record: recombinant KvBeta, 4-cyanobenzaldehyde reduction, at 10 µM, stronger effect = higher value.
Experiment [5] shares this target. Nature of the experiment: KvBeta positive modulators, primary screen, biochemical, NADPH fluorescence (AID 623;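 active = NADPH fluorescence slope more negative than the mean of all samples by about 3 SD, 99.7% confidence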;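 note: fluorescence intensity change per second fitted from 20 to 320 s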). The settings on record: Recombinant KvBeta, NADPH fluorescence decrease slope, 10 min; at 10 µM; stronger effect = lower value.
In experiment [6] the target is Muscarinic acetylcholine receptor M4 (Homo sapiens) (UniProt P08173). In words: compounds altering M4/GIRK thallium flux, either direction, primary screen, M4 allosteric agonist project, cell-based, HEK293 M4/GIRK, BTC-AM (AID 625;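 active = fluorescence slope after compound addition differing from the mean of all tested samples at 99.7% confidence, mostly higher but some lower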;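 note: thallium influx through GIRK channels coupled to M4 in HEK293 cells with BTC-AM dye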). The settings on record: at 10 µM, actives lie on both sides. The gist of the method: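 System: HEK293 cells with M4 receptor and GIRK channels | Incubation: Cells overnight at 37 °C, BTC-AM loading 1 h, reads 2 min total | Technique: Kinetic BTC-AM fluorescence sampled at 1 Hz, 10 s pre-addition baseline | Measure: Post-addition slope, 15–24 s, of baseline-normalized fluorescence | Control set: Carbachol positive, DMSO negative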

A short description of experiment [7]: inhibitors of Sendai virus-induced IRF3 signaling, primary screen, TLR/RLR signaling modifier project, cell-based, Sendai virus stimulus, luciferase, 10K MLSCN set (AID 602276;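 active = inhibition at or above 50% at 10 µM; inactive = inhibition below 50%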;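 note: firefly luciferase from ISG56 promoter only with Renilla not read in this screen; 0% = Sendai virus plus DMSO and 100% = medium plus DMSO without virus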). The settings on record: HEK293 RL24 IRF3 luciferase reporter, at 10 µM, stronger effect = higher value. Background: Reporter assays use an easily measured gene product as a stand-in for the process of interest.

Experiment [8] is described as follows: inhibitors of poly I:C-induced TLR3 signaling, primary screen, cell-based, poly I:C stimulus, luciferase, 10K MLSCN set (AID 602277). The settings on record: HEK293-TLR3 RL24 IRF3 luciferase reporter, at 10 µM, stronger effect = higher value.

We go through 14 molecules from PubChem BioAssay.

The source made the active and inactive calls.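 Rule for the calls, unless noted: active = inhibition of the reporter signal at or above 50%; inactive = inhibition below 50%.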

Voltage-gated potassium channel subunit beta-2 (Rattus norvegicus), sequence (P62483 whole entry, looked up): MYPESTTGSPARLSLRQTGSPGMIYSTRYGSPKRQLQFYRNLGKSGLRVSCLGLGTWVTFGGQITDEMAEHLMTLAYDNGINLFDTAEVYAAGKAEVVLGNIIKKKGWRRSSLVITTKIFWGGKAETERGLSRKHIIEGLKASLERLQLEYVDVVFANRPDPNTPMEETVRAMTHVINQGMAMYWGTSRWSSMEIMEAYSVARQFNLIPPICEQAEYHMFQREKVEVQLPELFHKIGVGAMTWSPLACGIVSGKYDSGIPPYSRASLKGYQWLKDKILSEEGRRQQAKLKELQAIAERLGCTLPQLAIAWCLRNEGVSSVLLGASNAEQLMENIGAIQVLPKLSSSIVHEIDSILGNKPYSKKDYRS
Muscarinic acetylcholine receptor M4 (Homo sapiens), sequence (P08173 whole entry, looked up): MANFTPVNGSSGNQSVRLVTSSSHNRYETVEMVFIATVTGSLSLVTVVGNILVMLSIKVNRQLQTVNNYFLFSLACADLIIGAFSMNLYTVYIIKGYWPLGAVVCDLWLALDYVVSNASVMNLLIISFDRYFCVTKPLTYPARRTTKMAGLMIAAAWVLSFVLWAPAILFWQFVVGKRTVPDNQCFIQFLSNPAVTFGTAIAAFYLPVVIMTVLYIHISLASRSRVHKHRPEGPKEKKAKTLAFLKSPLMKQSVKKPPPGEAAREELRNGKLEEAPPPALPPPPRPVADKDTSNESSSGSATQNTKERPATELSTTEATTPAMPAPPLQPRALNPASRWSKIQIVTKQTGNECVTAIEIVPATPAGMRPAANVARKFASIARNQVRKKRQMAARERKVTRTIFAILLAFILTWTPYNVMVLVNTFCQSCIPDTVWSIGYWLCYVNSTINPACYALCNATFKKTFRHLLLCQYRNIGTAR

For the molecule `COCC(=O)N(Cc1ccccc1)c1ccccn1`, the cell count in experiment [1] was 354. Also, the inhibition is 4.9% (inactive) in experiment [1], -58.3% (inactive) in experiment [3], 11.8% (inactive) in experiment [7] and 14.7% (inactive) in experiment [8]. Besides, the inhibition of aggregation in experiment [2] was 1.6% (inactive). The nuclei count worked out at 94.8% in experiment [2] and 153% in experiment [3]. Besides, the fluorescence slope is -0.599 (inactive) in experiment [4] and 0.00609 (inactive) in experiment [6]. Further, in experiment [5], the NADPH fluorescence slope was -4.6e-05 (inactive).

With `O=C(CSc1nnc(-c2ccccc2Cl)n1Cc1ccco1)Nc1ccc2c(c1)OCCO2`, in experiment [1], the cell count turned out to be 309. The inhibition in experiment [1] is 0.8% (inactive); in experiment [3], -75.1% (inactive); in experiment [7] it was 8.89% (inactive); in experiment [8], 18.1% (inactive). The inhibition of aggregation in experiment [2] was 3.4% (inactive). Further, the values for the nuclei count in experiment [2] and in experiment [3] were 88.5% and 107%, respectively. Moreover, the figures for the fluorescence slope in experiment [4] and in experiment [6] were -0.391 (inactive) and 0.00631 (inactive), respectively. Also, in experiment [5], the NADPH fluorescence slope is -9.8e-05 (inactive).

For `CS(=O)(=O)c1ccc2nc(NC(=O)CCC(=O)c3cccs3)sc2c1`, the cell count in experiment [1] came to 517. Besides, the inhibition is 2.6% (inactive) in experiment [1], -87.7% (inactive) in experiment [3], 14.5% (inactive) in experiment [7] and 4.68% (inactive) in experiment [8]. In addition, the inhibition of aggregation in experiment [2] is -3.8% (inactive). In addition, the nuclei count in experiment [2] is 105%; in experiment [3], 95.8%. Further, the results for the fluorescence slope in experiment [4] and in experiment [6] were -0.594 (inactive) and 0.00448 (inactive), respectively. Further, the NADPH fluorescence slope in experiment [5] is 1.3e-06 (inactive).

Consider `COC(=O)c1ccc(CSc2nc3c(cnn3-c3ccc(C)c(C)c3)c(=O)[nH]2)o1`, for which the cell count in experiment [1] stood at 433. Besides, the inhibition in experiment [1] was 9.3% (inactive); in experiment [3], -55.6% (inactive); in experiment [7] it was 8.02% (inactive); in experiment [8] it was 13.9% (inactive). Besides, the inhibition of aggregation in experiment [2] was 2.1% (inactive). For the same molecule, the nuclei count was determined as 98.4% in experiment [2] and 108% in experiment [3]. Moreover, the fluorescence slope in experiment [4] is -0.388 (inactive); in experiment [6], 0.0057 (inactive). Besides, the NADPH fluorescence slope in experiment [5] is 0.000113 (inactive).

Turning to `c1ccc(-c2nn3nnnc3c3ccccc23)cc1`, the cell count in experiment [1] came out at 194. In addition, the inhibition in experiment [1] is -3% (inactive); in experiment [3], -2.7% (inactive); in experiment [7] it was 8.1% (inactive); in experiment [8] it was 20.5% (inactive). In addition, in experiment [2], the inhibition of aggregation was 6.8% (inactive). For the same molecule, the values for the nuclei count in experiment [2] and in experiment [3] were 91.1% and 85.1%, respectively. Further, the fluorescence slope in experiment [4] was -0.573 (inactive); in experiment [6] it was 0.00565 (inactive). In addition, the NADPH fluorescence slope in experiment [5] was -2.5e-05 (inactive).

On to `CC(C)(C)C1CCc2c(sc3c2C(=O)NC(c2ccco2)N3)C1` (centres undefined), for which, in experiment [1], the cell count came out at 639. In addition, the inhibition was -34.8% (inactive) in experiment [1], 15.7% (inactive) in experiment [3], -39.4% (inactive) in experiment [7] and -133% (inactive) in experiment [8]. In addition, the inhibition of aggregation in experiment [2] was 14.3% (inactive). Besides, the nuclei count in experiment [2] came out at 125%; in experiment [3], 97%. The results for the fluorescence slope in experiment [4] and in experiment [6] were -0.506 (inactive) and 0.00491 (inactive), respectively. Further, the NADPH fluorescence slope in experiment [5] is 2.4e-05 (inactive).

In the case of `COC(=O)C1=C(C)NC(C)=C(C(=O)OC)C1c1cc2cc(C)ccc2[nH]c1=O`, the cell count in experiment [1] was determined as 509. The inhibition in experiment [1] was 11.1% (inactive); in experiment [3], -103% (inactive); in experiment [7] it was 18.9% (inactive); in experiment [8], 30.9% (inactive). For the same molecule, in experiment [2], the inhibition of aggregation was -7.7% (inactive). In addition, the nuclei count in experiment [2] came to 102%; in experiment [3], 136%. Also, the results for the fluorescence slope in experiment [4] and in experiment [6] were -0.493 (inactive) and 0.00508 (inactive), respectively. Also, the NADPH fluorescence slope in experiment [5] is -2.9e-05 (inactive).

With `CCn1c(SCC(=O)NCc2ccco2)nc2c(c1=O)SC(C)C2` (centres undefined), in experiment [1], the cell count came to 368. Besides, the inhibition in experiment [1] is 8.3% (inactive); in experiment [3], -14.8% (inactive); in experiment [7], 4.07% (inactive); in experiment [8] it was 9.1% (inactive). For the same molecule, in experiment [2], the inhibition of aggregation was -2.9% (inactive). The results for the nuclei count in experiment [2] and in experiment [3] were 101% and 115%, respectively. Further, the fluorescence slope in experiment [4] is -0.4 (inactive); in experiment [6] it was 0.0058 (inactive). In experiment [5], the NADPH fluorescence slope was -0.000131 (inactive).

As to `CSc1nc2c(ccc3ccccc32)o1`, in experiment [1], the cell count came to 572. The inhibition was 4.2% (inactive) in experiment [1], -70.5% (inactive) in experiment [3], -5.19% (inactive) in experiment [7] and -21.2% (inactive) in experiment [8]. Moreover, the inhibition of aggregation in experiment [2] is -4.8% (inactive). Moreover, the values for the nuclei count in experiment [2] and in experiment [3] were 104% and 102%, respectively. For the same molecule, the fluorescence slope in experiment [4] is -0.566 (inactive); in experiment [6], 0.00656 (inactive). In addition, the NADPH fluorescence slope in experiment [5] was -1.5e-05 (inactive).

With `CCCn1c(SCC(=O)NCCc2ccccc2)nnc1-c1ccccn1`, the cell count in experiment [1] amounted to 501. Further, the inhibition is -7.9% (inactive) in experiment [1], -28.9% (inactive) in experiment [3], 3.67% (inactive) in experiment [7] and 12.4% (inactive) in experiment [8]. Further, the inhibition of aggregation in experiment [2] was 12.6% (inactive). Besides, the nuclei count stood at 103% in experiment [2] and 104% in experiment [3]. The fluorescence slope was -0.543 (inactive) in experiment [4] and 0.00518 (inactive) in experiment [6]. The NADPH fluorescence slope in experiment [5] was -4.4e-05 (inactive).

Take `O=C(CSc1nc(-c2ccco2)cc(C(F)(F)F)n1)N1CCCc2ccccc21`: the cell count in experiment [1] worked out at 700. Also, the inhibition in experiment [1] is 0% (inactive); in experiment [3], -20.9% (inactive); in experiment [7] it was 19% (inactive); in experiment [8], 13.4% (inactive). Besides, the inhibition of aggregation in experiment [2] is 3.1% (inactive). Moreover, the nuclei count in experiment [2] worked out at 104%; in experiment [3], 114%. Besides, the results for the fluorescence slope in experiment [4] and in experiment [6] were -0.585 (inactive) and 0.00488 (inactive), respectively. Besides, the NADPH fluorescence slope in experiment [5] is -2.5e-05 (inactive).

For `Cc1nc2nc(Cc3ccccc3)[nH]n2c(=O)c1Cc1ccccc1`, the cell count in experiment [1] turned out to be 351. Besides, the inhibition in experiment [1] was -3.3% (inactive); in experiment [3], -62.2% (inactive); in experiment [7], 9.12% (inactive); in experiment [8], 15.7% (inactive). Also, the inhibition of aggregation in experiment [2] is -11.2% (inactive). Further, the nuclei count turned out to be 97% in experiment [2] and 96.1% in experiment [3]. Also, the fluorescence slope is -0.576 (inactive) in experiment [4] and 0.0029 (inactive) in experiment [6]. In experiment [5], the NADPH fluorescence slope was -4.3e-05 (inactive).

Turning to `Cc1ccc(-c2cc(C(F)F)nc(N3CCC(C)CC3)n2)cc1`, the cell count in experiment [1] turned out to be 653. The inhibition in experiment [1] is -35.4% (inactive); in experiment [3], -81.9% (inactive); in experiment [7], 4.72% (inactive); in experiment [8], -1.99% (inactive). In experiment [2], the inhibition of aggregation is -11.6% (inactive). Moreover, the nuclei count in experiment [2] came out at 102%; in experiment [3] it was 117%. The fluorescence slope in experiment [4] is -0.432 (inactive); in experiment [6] it was 0.00777 (inactive). Moreover, the NADPH fluorescence slope in experiment [5] was -1.2e-05 (inactive).

For `O=C(C1CCN(S(=O)(=O)c2cccnc2)CC1)N1CCN(c2ccc(Cl)cc2)CC1`, the cell count in experiment [1] worked out at 447. Besides, the inhibition in experiment [1] is -1.6% (inactive); in experiment [3] it was -26.1% (inactive); in experiment [7], 7.3% (inactive); in experiment [8], -25.5% (inactive). The inhibition of aggregation in experiment [2] is 11.5% (inactive). The results for the nuclei count in experiment [2] and in experiment [3] were 109% and 100%, respectively. Also, the fluorescence slope in experiment [4] is -0.447 (inactive); in experiment [6], 0.00572 (inactive). The NADPH fluorescence slope in experiment [5] was 3.3e-05 (inactive).

Usually inhibition stands for the change of the read-out against control, counted positive when it falls.
